≈ marks a conversion by molar mass, not a printed value.
What was measured:
[1] = Oral bioavailability in rat at 5 mg/kg dosed in 0.5% methylcellulose in water; type: ADME, organism-based; details: in vivo
Summary of the method: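 Oral dosing at 5 mg/kg, formulated in 0.5% methylcellulose in water.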

[2] = target: Protein smoothened (Mus musculus) (UniProt P56726); assay: Potency ratio, ratio of IC50 for compound to IC50 for compound 1 in mouse C3H10T1/2 cells by SMO/SHH transient transcriptional activation based Gli-luciferase reporter assay; type: cell-based; details: C3H 10T1/2
[3] = Aqueous solubility of the compound; type: physicochemical; details: buffer
[4] = Plasma clearance in rat at 2 mg/kg, iv dosed in 20% PEG400/80% H2O; type: ADME, organism-based; parameters: dose 2 mg/kg, route intravenous
Summary of the method: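 Single IV dose of 2 mg/kg formulated in 20% PEG400/80% H2O. Plasma clearance was determined.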

[5] = target: Protein smoothened (Mus musculus, UniProt P56726); assay: Inhibition of Smo in mouse C3H10T1/2 cells using human recombinant SHH assessed as effect on SMO/SHH transient transcriptional activation after 20 hrs by Gli-luciferase reporter assay; type: cell-based, C3H 10T1/2
[6] = Apparent permeability of the compound across apical to basolateral side in human Caco2 cells; type: ADME, cell-based; details: Caco-2
[7] = Apparent permeability of the compound across basolateral to apical side in human Caco2 cells; type: ADME, cell-based; details: Caco-2
[8] = Percentage unbound in dog plasma; type: ADME, cell-free, Canis lupus familiaris
[9] = Induction of genotoxicity in micronucleus by micronucleus test
[10] = Clearance in dog at 0.5 mg/kg, iv and 3 mg/kg, po; type: ADME, organism-based, Canis lupus familiaris; details: in vivo
Summary of the method: (§1)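 In dogs, the IV dose was 0.5 mg/kg in solution in 10% EtOH/20% PEG400/70% PBS. The oral dose was 3 mg/kg in methylcellulose in water.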

[11] = Half life in rat at 1 mg/kg, iv and 1 mg/kg, po; type: ADME, organism-based; details: in vivo
Summary of the method: (§2)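 Rats received 1 mg/kg IV as a solution in 10% EtOH/20% PEG400/70% PBS. A separate group received 1 mg/kg orally in methylcellulose in water.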

[12] = Volume of distribution at steady state in rat at 1 mg/kg, iv and 1 mg/kg, po; type: ADME, organism-based; details: in vivo, read-out: Vdss; summary of the method: as §2
[13] = Fraction unbound in rat liver microsomes; type: ADME, Microsome
[14] = Intrinsic clearance in dog microsomes; type: ADME, Canis lupus familiaris, Microsome
[15] = Percentage unbound in rat plasma; type: ADME, cell-free
[16] = Intrinsic clearance in rat microsomes; type: ADME, Microsome
[17] = Volume of distribution at steady state in dog at 0.5 mg/kg, iv and 3 mg/kg, po; type: ADME, organism-based, Canis lupus familiaris; details: in vivo, read-out: Vdss; summary of the method: as §1
[18] = target: T1, Cytochrome P450 2C8 (Homo sapiens, UniProt P10632); assay: Inhibition of CYP2C8; type: ADME
T1 sequence (P10632 whole entry): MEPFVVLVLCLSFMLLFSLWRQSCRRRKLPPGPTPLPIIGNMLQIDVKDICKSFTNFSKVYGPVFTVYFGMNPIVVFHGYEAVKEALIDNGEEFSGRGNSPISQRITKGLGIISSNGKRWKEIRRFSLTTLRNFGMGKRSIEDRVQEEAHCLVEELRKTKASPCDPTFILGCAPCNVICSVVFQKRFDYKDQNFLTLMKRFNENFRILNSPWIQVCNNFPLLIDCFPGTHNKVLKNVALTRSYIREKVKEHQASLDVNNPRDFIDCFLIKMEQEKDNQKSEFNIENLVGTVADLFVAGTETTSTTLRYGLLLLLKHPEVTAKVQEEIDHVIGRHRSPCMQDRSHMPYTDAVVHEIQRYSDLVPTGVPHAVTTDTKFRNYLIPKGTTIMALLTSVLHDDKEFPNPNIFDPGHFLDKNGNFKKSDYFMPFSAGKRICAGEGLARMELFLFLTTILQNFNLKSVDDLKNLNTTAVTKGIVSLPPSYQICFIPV

[19] = target: T2, Cytochrome P450 1A2 (Homo sapiens, UniProt P05177); assay: Inhibition of CYP1A2; type: ADME
T2 sequence (P05177 whole entry): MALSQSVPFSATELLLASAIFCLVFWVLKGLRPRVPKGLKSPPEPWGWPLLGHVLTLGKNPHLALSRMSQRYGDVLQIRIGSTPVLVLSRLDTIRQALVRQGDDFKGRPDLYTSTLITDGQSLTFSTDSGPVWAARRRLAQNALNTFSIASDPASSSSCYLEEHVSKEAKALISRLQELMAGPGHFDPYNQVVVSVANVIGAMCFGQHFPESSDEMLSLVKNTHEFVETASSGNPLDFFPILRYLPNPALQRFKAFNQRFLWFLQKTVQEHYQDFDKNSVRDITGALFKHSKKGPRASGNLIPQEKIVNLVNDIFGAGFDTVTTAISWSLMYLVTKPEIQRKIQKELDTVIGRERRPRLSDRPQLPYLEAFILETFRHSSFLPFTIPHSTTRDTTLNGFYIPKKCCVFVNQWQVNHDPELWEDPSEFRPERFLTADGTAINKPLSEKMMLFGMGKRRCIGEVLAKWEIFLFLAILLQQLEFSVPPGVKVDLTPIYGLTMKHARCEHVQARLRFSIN

[20] = tested on: Salmonella typhimurium; assay: Induction of genotoxicity in Salmonella typhimurium by Ames test; type: toxicity, organism-based; details: salmonella enterica subsp. enterica serovar typhimurium
[21] = Clearance in rat at 1 mg/kg, iv and 1 mg/kg, po; type: ADME, organism-based; details: in vivo; summary of the method: as §2
[22] = target: Cytochrome P450 3A4 (Homo sapiens, UniProt P08684); assay: Inhibition of CYP3A4; type: ADME
[23] = Oral bioavailability in dog at 3 mg/kg; type: ADME, organism-based, Canis lupus familiaris; details: in vivo; summary of the method: as §1
[24] = target: Cytochrome P450 2C9 (Homo sapiens, UniProt P11712); assay: Inhibition of CYP2C9; type: ADME
[25] = Half life in dog at 0.5 mg/kg, iv and 3 mg/kg, po; type: ADME, organism-based, Canis lupus familiaris; details: in vivo; summary of the method: as §1
[26] = Fraction unbound in human liver microsomes; type: ADME, Microsome
[27] = target: Cytochrome P450 2C19 (Homo sapiens, UniProt P33261); assay: Inhibition of CYP2C19; type: ADME
[28] = Fraction unbound in dog liver microsomes; type: ADME, Canis lupus familiaris, Microsome
[29] = Dissociation constant, pKa of the compound; type: physicochemical
[30] = Lipophilicity, log D of the compound; type: physicochemical; details: octanol/water
[31] = Oral bioavailability in rat at 1 mg/kg; type: ADME, organism-based; details: in vivo; summary of the method: as §2
[32] = Percentage unbound in human plasma; type: ADME, cell-free
[33] = target: Cytochrome P450 2D6 (Homo sapiens, UniProt P10635); assay: Inhibition of CYP2D6; type: ADME
[34] = Intrinsic clearance in human microsomes; type: ADME, Microsome
[35] = Chemical solubility of the compound in SGN at pH 1.2; type: physicochemical
[36] = Chemical solubility of the compound in PBS at pH 6.5; type: physicochemical
[37] = Free intrinsic clearance in human microsomes; type: ADME, Microsome
[38] = Drug excretion in rat bile at 2 mg/kg, iv; type: ADME, organism-based; parameters: dose 2 mg/kg, route intravenous; details: read-out: Drug excretion
[39] = Drug excretion in rat urine at 2 mg/kg, iv; type: ADME, organism-based; parameters: dose 2 mg/kg, route intravenous; details: read-out: Drug excretion
[40] = Oral bioavailability in dog at 5 mg/kg; type: ADME, organism-based, Canis lupus familiaris; details: in vivo
[41] = Fraction absorbed in dog at 5 mg/kg, po; type: ADME, organism-based, Canis lupus familiaris; parameters: dose 5 mg/kg, route oral; details: in vivo
[42] = Plasma clearance in dog; type: ADME, organism-based, Canis lupus familiaris

Protein smoothened, sequence (P56726 whole entry): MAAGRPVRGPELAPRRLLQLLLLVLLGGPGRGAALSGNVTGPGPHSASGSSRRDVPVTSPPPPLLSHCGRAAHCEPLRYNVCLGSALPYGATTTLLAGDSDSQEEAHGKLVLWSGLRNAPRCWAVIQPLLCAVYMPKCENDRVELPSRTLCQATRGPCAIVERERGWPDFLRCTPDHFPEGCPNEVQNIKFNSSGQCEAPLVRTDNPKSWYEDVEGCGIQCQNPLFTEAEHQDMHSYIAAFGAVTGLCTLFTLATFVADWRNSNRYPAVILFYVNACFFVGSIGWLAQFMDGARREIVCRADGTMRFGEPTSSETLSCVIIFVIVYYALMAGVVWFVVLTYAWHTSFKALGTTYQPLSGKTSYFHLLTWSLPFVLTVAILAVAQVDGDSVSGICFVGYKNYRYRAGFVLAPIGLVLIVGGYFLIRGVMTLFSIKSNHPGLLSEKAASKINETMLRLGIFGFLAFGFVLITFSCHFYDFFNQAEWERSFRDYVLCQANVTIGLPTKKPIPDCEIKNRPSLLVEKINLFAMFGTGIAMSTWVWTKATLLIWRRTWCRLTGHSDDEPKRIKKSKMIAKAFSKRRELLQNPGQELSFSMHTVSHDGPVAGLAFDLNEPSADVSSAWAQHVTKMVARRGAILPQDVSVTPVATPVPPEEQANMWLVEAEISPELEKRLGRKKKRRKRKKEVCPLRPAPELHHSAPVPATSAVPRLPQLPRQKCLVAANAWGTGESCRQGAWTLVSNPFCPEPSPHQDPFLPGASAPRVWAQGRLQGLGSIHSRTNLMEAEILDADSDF
Protein smoothened (Mus musculus), sequence (P56726 whole entry): as above
Cytochrome P450 2D6, sequence (P10635 whole entry): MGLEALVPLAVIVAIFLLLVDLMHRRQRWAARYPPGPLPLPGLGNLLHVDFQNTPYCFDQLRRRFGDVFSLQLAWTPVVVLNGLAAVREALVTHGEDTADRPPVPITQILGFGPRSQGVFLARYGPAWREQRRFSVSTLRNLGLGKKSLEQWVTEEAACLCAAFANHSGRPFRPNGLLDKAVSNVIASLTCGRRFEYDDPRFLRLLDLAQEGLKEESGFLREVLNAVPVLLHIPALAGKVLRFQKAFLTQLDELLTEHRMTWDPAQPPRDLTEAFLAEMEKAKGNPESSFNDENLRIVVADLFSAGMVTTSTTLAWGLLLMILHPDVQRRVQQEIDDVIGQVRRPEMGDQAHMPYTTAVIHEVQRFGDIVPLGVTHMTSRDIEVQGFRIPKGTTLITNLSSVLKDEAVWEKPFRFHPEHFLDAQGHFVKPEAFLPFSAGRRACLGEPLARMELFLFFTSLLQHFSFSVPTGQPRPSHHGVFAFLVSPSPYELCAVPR
Cytochrome P450 2C9, sequence (P11712 whole entry): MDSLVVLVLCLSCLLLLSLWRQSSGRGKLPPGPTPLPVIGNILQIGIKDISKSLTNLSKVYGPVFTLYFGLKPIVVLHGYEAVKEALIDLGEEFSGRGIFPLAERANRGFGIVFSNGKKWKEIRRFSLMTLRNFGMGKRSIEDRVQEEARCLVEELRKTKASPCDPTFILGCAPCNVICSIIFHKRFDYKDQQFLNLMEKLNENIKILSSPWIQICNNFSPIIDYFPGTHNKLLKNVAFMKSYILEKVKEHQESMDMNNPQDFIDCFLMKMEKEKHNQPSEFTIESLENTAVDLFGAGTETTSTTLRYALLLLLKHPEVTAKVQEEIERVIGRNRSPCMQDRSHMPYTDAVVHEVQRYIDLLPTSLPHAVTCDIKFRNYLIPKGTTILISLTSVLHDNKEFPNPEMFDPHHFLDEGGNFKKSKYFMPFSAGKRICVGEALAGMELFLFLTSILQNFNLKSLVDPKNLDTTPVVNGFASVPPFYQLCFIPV
Cytochrome P450 3A4, sequence (P08684 whole entry): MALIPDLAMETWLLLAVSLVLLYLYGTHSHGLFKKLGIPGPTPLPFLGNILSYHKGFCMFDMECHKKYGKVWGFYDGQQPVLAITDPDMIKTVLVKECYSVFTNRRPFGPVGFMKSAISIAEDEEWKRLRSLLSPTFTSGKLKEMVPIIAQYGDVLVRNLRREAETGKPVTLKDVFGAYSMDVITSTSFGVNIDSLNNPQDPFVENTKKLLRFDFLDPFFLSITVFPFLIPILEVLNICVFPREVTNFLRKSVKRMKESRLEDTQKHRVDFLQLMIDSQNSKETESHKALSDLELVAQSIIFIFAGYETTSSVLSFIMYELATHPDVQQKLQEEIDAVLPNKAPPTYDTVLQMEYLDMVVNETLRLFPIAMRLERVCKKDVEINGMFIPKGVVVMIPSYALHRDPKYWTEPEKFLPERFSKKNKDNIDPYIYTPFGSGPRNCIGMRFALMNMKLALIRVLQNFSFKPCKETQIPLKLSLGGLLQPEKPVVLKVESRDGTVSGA
Cytochrome P450 2C19, sequence (P33261 whole entry): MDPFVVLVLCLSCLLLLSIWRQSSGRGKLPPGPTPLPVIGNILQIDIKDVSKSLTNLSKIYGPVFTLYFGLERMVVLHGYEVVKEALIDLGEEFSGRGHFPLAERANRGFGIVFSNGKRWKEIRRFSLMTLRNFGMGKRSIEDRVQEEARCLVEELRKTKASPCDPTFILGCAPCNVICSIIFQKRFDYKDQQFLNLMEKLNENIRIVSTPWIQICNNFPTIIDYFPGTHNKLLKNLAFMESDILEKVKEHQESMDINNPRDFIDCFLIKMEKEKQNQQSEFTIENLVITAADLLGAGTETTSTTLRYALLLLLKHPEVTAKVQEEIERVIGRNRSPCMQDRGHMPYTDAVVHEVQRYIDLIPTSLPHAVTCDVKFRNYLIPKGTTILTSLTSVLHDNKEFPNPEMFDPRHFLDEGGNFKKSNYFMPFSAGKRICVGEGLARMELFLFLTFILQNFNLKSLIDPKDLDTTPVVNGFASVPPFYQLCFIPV

## O=C(N[C@@H]1CCC[C@H](c2nc3ccccc3[nH]2)C1)c1ccc2c(c1)OCCO2
[1]
  bioavailability: 4%
[2]
  Ratio IC50: 18
[3]
  solubility: 37 µg/mL (≈ 98 µM)
[4]
  clearance: 33 mL/min/kg
[5]
  IC50: 88 nM
[6]
  Papp A→B: 85 ×10⁻⁶ cm/s
[7]
  Papp B→A: 65 ×10⁻⁶ cm/s

## CN1CC[C@@H](NC(=O)Nc2ccc(C#N)cc2)C[C@@H]1c1nc2ccccc2[nH]1 [GLASDEGIB]
[8]
  fraction unbound: 0.141
[9]
  Activity: Non-toxic
[10]
  clearance: 3.9 mL/min/kg
[5]
  IC50: 5 nM
[11]
  half-life: 1.4 h
[12]
  Vd: 4.8 L/kg
[6]
  Papp A→B: 5.98 ×10⁻⁶ cm/s
[13]
  fraction unbound: 0.57
[14]
  CLint scaled: < 14 mL/min/kg
[15]
  fraction unbound: 0.109
[16]
  CLint scaled: 67 mL/min/kg
[17]
  Vd: 4.3 L/kg
[18]
  IC50: > 30000 nM
[19]
  IC50: > 30000 nM
[20]
  Activity: Non-toxic
[21]
  clearance: 31 mL/min/kg
[7]
  Papp B→A: 15.6 ×10⁻⁶ cm/s
[22]
  IC50: > 30000 nM
[23]
  bioavailability: 68%
[24]
  IC50: > 30000 nM
[25]
  half-life: 2.9 h
[26]
  fraction unbound: 0.61
[27]
  IC50: > 30000 nM
[28]
  fraction unbound: 0.54
[29]
  pKa: 6
[30]
  logD: 2.48
[31]
  bioavailability: 33%
[32]
  fraction unbound: 0.091
[33]
  IC50: > 30000 nM
[34]
  CLint scaled: 6.3 mL/min/kg

## CN1CC[C@@H](NC(=O)Nc2cccc(C#N)c2)C[C@@H]1c1nc2ccccc2[nH]1
[2]
  Ratio IC50: > 50
[5]
  IC50: 72 nM

## COc1ccc(NC(=O)N[C@@H]2CCN(C)[C@@H](c3nc4ccccc4[nH]3)C2)cc1
[2]
  Ratio IC50: > 50
[5]
  IC50: 35 nM

## CN1CC[C@@H](NC(=O)Nc2ccccc2)C[C@@H]1c1nc2ccccc2[nH]1
[2]
  Ratio IC50: > 50
[5]
  IC50: 103 nM

## CN1CC[C@@H](NC(=O)Nc2ccc(C(F)(F)F)cc2)C[C@@H]1c1nc2ccccc2[nH]1
[2]
  Ratio IC50: > 50
[5]
  IC50: 5 nM

## CN1CC[C@@H](NC(=O)Nc2ccc(C#N)cc2)C[C@@H]1c1nc2ccccc2[nH]1.Cl.O
[35]
  solubility: > 69000 µg/mL
[3]
  solubility: 20 µg/mL
[36]
  solubility: 1150 µg/mL

## CN1CC[C@@H](NC(=O)Nc2ccc(Cl)cc2)C[C@@H]1c1nc2ccccc2[nH]1
[2]
  Ratio IC50: > 50
[5]
  IC50: 20 nM

## CN1CC[C@@H](NC(=O)Nc2cccnc2)C[C@@H]1c1nc2ccccc2[nH]1
[2]
  Ratio IC50: > 50
[5]
  IC50: 191 nM

## CN1CC[C@@H](NC(=O)Nc2ccc3c(c2)OCCO3)C[C@@H]1c1nc2ccccc2[nH]1
[2]
  Ratio IC50: > 50
[5]
  IC50: 45 nM

## O=C(Nc1cccc(-c2nc3ccccc3[nH]2)c1)c1ccc2c(c1)OCCO2
[8]
  fraction unbound: < 0.01
[3]
  solubility: 0.1 µg/mL (≈ 0.269 µM)
[4]
  clearance: 25 mL/min/kg
[5]
  IC50: 5 nM
[15]
  fraction unbound: < 0.01
[37]
  CL free: 0.314 mL/min/kg
[32]
  fraction unbound: < 0.01

## CN1CC[C@@H](NC(=O)Nc2ccc(C#N)cc2)C[C@@H]1c1nc2ccccc2[nH]1
[2]
  Ratio IC50: > 50

## CN1CC[C@@H](NC(=O)c2ccc3c(c2)OCCO3)C[C@@H]1c1nc2ccccc2[nH]1
[38]
  dose excreted: < 5%
[2]
  Ratio IC50: 9
[4]
  clearance: > 70 mL/min/kg
[39]
  dose excreted: < 5%
[5]
  IC50: 43 nM
[40]
  bioavailability: 33%
[41]
  Fa: > 50%
[42]
  clearance: 18 mL/min/kg

Source: ChEMBL document CHEMBL2040751, “Discovery of PF-04449913, a Potent and Orally Bioavailable Inhibitor of Smoothened” (ACS Med Chem Lett, 2012)
